The source of these data is PMC9586919 (ACS infectious diseases, 2021).

“Also recorded” adds a separate entry of the source. Like-named read-outs stand apart in the source and are kept apart here. Bounds are passed on as bounds.

For data set [1], the system named is Human Embryonic Kidney (HEK) cells. Put plainly: Toxicity against Human Embryonic Kidney. Format: cell-based. Conditions: for S.I. (Selectivity Index): HEK versus T. vaginalis.
In data set [2] the test system is T. vaginalis trophozoites of the metronidazole-sensitive strain G3. Briefly: Resorufin-based drug sensitivity assay. Conditions: for EC50: Trichomonas vaginalis. Type of data set: cell-based, Trichomonas vaginalis.
For data set [3], the system named is T. vaginalis strain F1623. Briefly: In vitro activity against T. vaginalis F1623. Type of data set: cell-based, Trichomonas vaginalis. Conditions: T. vaginalis strain F1623, same assay as T. foetus.
Data set [4] concerns T. foetus D1 trophozoites. Briefly: Murine model of vaginal trichomonad infection. Type of data set: in vivo, BALB/c mice. In outline: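 Freshly weaned (21–24 days) female BALB/c mice were infected intravaginally with 10^6 mid-log T. foetus D1 trophozoites in 5 µL growth medium. One day later they received five doses over three days (1 on day 1, 2 on each of days 2 and 3). Doses were either oral gavage of 25 mg/kg per dose as a suspension in 1% hypromellose, 50 µL, or intravaginal 50 µg in 5 µL; controls received solvent. Live trophozoites in 30 µL PBS vaginal washes were counted in a chamber on day 4.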

Another data set relates to T. foetus strain D1. Put plainly: In vitro activity against T. foetus. Type of data set: cell-based, Tritrichomonas foetus.
In data set [5] the test system is T. vaginalis. Put plainly: Fluorescence microscopy. Type of data set: cell-based, Trichomonas vaginalis. Conditions: 2×EC50. The essentials: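 Samples from the growth-curve cultures, taken at 8-h intervals, were centrifuged twice at 2600 × g for 10 min at 4 °C, with a PBS pH 7.4 wash in between. Cells were air-dried 30 min on poly-L-lysine slides, fixed 15 min in 4% paraformaldehyde/PBS, washed, and mounted in antifade medium with DAPI. Nuclear volumes were measured from Z-stacks. Cultures were passaged at 24 h to 1.32×10^5 cells/mL.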

For data set [6] the following is noted: mouse models of Chagas' disease; cited from earlier work.
For data set [7], the system named is T. vaginalis. Particulars: cited from earlier work.
Data set [8] deals with T. vaginalis trophozoites. Briefly: Growth curve assay. Type of data set: cell-based, Trichomonas vaginalis. Particulars: 2×EC50, continuous exposure 56 h, passage after 24 h.
Where [9] appears, read: read-out: EC50 HEK, HEK cells, average of at least 3 independent determinations and SD.
The mark [10] stands for this setting: read-out: EC50 T. vaginalis, resorufin assay, 24 h + 2 h, 2% O2/98% N2, average of at least 3 independent determinations and SD.
[11] abbreviates: Homo sapiens, HEK293, read-out: EC50 HEK.

For the molecule `Nc1ncnc2c1c(-c1ccc(F)c(F)c1)cn2[C@@H]1O[C@H](CO)C[C@H]1O` [FH10682], in data set [1] (setting [9]), the EC50 was over 200 µM.

Take `Nc1ncnc2c1c(-c1ccc(Cl)c(F)c1)cn2[C@@H]1O[C@H](CO)C[C@H]1O` [FH10683]: in [1] (setting [9]), the EC50 turned out to be 151 ± 1 µM.

Take `Nc1ncnc2c1c(-c1ccc(Cl)c(Cl)c1)cn2[C@@H]1O[C@H](CO)[C@@H](O)[C@H]1O` [FH3147, 7-deaza,7-(3,4-dichlorophenyl)adenosine]: the “in vitro anti-T. vaginalis activity (EC50) described in words” value (shortened to “in vitro anti-T. vaginalis activity”) in data set [2] was “double-digit nanomolar”. Further, the EC50 in data set [2] (setting [10]) was 0.029 ± 0.003 µM; in data set [1] (setting [11]) it was over 200 µM. In data set [1], the “S.I. (Selectivity Index)” value is on record as >10,000.

Turning to `Nc1ncnc2c1c(-c1ccccc1F)cn2[C@@H]1O[C@H](CO)[C@@H](O)[C@H]1O` [FH7435], in [1] (setting [9]), the EC50 is over 200 µM.

Turning to `Nc1ncnc2c1c(-c1ccc(Cl)cc1)cn2[C@@H]1O[C@H](CO)[C@@H](O)[C@H]1O` [TH1012], the EC50 is 0.18 µM in [3], over 200 µM in [1] (setting [9]) and 13.9 µM in the data set with T. foetus strain D1. The “in vitro anti-T. vaginalis activity” value in [2] is reported as “double-digit nanomolar”. In addition, the “adverse effects during the treatment period” value in data set [4] (oral 5×25 mg/kg or topical 1%, 25 mg/kg) is listed as “No adverse effects were observed; also recorded: without any apparent ill effects”. In addition, the “effect on infection (live trophozoites in vaginal washes on day 4)” value in [4] (topical intravaginal, 1% (50 μg per dose), five doses over three days) is “almost complete eradication of the infection; also recorded: almost completely eradicated the T. foetus infection; also recorded: strongly inhibited T. foetus infection in mice”. The “cell morphology / nuclei (DAPI)” value in the data set on T. vaginalis [5] (24 h continuous incubation) was “displayed multiple nuclei at 24 h”. Besides, the “ill effects on the animals” value in [6] is on record as “without any apparent ill effects”.

With `Nc1ncnc2c1c(-c1ccc(C(F)(F)F)cc1)cn2[C@@H]1O[C@H](CO)C[C@H]1O` [FH9576], the EC50 in data set [1] (setting [9]) amounted to 148 ± 22 µM. Besides, the “cell morphology / nuclei (DAPI)” value in the data set with T. vaginalis [5] (16 h continuous incubation) is “cells still looked normal at 16 h”.

Take `Nc1ncnc2c1c(-c1ccccc1)cn2[C@@H]1O[C@H](CO)[C@@H](O)[C@H]1O` [TH1004, 7-deaza-7-phenyladenosine]: the results for the EC50 in [2] (setting [10]) and in data set [1] (setting [11]) were 0.44 ± 0.059 µM and over 200 µM, respectively. Moreover, the “S.I. (Selectivity Index)” value in [1] is listed as over 465. Also, the “cell morphology / nuclei (DAPI)” value in the data set with T. vaginalis [5] (24 h continuous incubation) is “the cell membrane appears to be disintegrating and multiple nuclei are present in some cells”.

Regarding `Cc1cc(-c2cn([C@@H]3O[C@H](CO)C[C@H]3O)c3ncnc(N)c23)ccc1Cl` [FH10648], the EC50 in [1] (setting [9]) came to 146 ± 13 µM.

On to `Nc1ncnc2c1c(-c1ccc([N+](=O)[O-])cc1)cn2[C@@H]1O[C@H](CO)C[C@H]1O` [FH9582], for which, in [1] (setting [9]), the EC50 is over 200 µM.

Take `COc1cc(-c2cn([C@@H]3O[C@H](CO)C[C@H]3O)c3ncnc(N)c23)ccc1Cl` [FH10649]: the EC50 in data set [1] (setting [9]) was 178 ± 6 µM.

In the case of `CCc1ccc(-c2cn([C@@H]3O[C@H](CO)C[C@H]3O)c3ncnc(N)c23)cc1` [FH10647], in [1] (setting [9]), the EC50 was determined as 133 ± 2 µM.

Consider `Nc1ncnc2c1ncn2[C@@H]1O[C@H](CO)[C@@H](O)[C@@H]1O` [adenine arabinoside], for which the antitrichomonal efficacy entry in the data set on T. vaginalis [7] was “substantial antitrichomonal efficacy”.

On to `Cc1ccc(-c2cn([C@@H]3O[C@H](CO)[C@@H](O)[C@H]3O)c3ncnc(N)c23)cc1C` [FH13820], for which, in data set [1] (setting [9]), the EC50 is over 200 µM.

For `COc1ccc(-c2cn([C@@H]3O[C@H](CO)C[C@H]3O)c3ncnc(N)c23)cc1Cl` [FH10645], the EC50 in [1] (setting [9]) is over 200 µM.

Regarding 2-F, 2’-deoxyadenosine, the antitrichomonal activity in the data set with T. vaginalis [7] is recorded as about 100 nM.

As to `COc1ccc(-c2cn([C@@H]3O[C@H](CO)[C@@H](O)[C@H]3O)c3ncnc(N)c23)cc1` [TH1013], in data set [1] (setting [9]), the EC50 was over 200 µM.

As to `COc1ccc(-c2cn([C@@H]3O[C@H](CO)C[C@H]3O)c3ncnc(N)c23)cc1` [FH8494], the EC50 in data set [1] (setting [9]) is over 200 µM.

On to `Nc1ncnc2c1c(-c1ccc(C(F)(F)F)cc1)cn2[C@@H]1O[C@H](CO)[C@@H](O)[C@H]1O` [FH11704], for which the EC50 in [1] (setting [9]) was over 200 µM.

`Nc1ncnc2c1c(-c1ccc(OC(F)(F)F)cc1)cn2[C@@H]1O[C@H](CO)C[C@H]1O` [FH9577]: the “cell morphology / nuclei (DAPI)” value in the data set with T. vaginalis [5] (16 h continuous incubation) is listed as “looked healthy at 16 h”; in the data set on T. vaginalis [5] (24 h continuous incubation), “clearly displayed multiple nuclei at 24 h”.

`Cc1ccc(-c2cn([C@@H]3O[C@H](CO)C[C@H]3O)c3ncnc(N)c23)cc1Cl` [FH10644]: the EC50 in [1] (setting [9]) stood at 94 ± 9 µM.

With `Nc1ncnc2c1c(-c1ccc(Cl)c(Cl)c1)cn2[C@@H]1O[C@H](CO)C[C@H]1O` [FH8513], in data set [1] (setting [9]), the EC50 is over 200 µM.

With `Nc1ncnc2c1c(-c1ccc3ccccc3c1)cn2[C@@H]1O[C@H](CO)C[C@H]1O` [FH9575], the EC50 in data set [1] (setting [9]) worked out at 44 ± 5 µM.

As for `Nc1ncnc2c1c(-c1ccc(F)cc1)cn2[C@@H]1O[C@H](CO)[C@@H](O)[C@H]1O` [MS1001], the EC50 in data set [1] (setting [9]) was over 200 µM.

As to `Nc1ncnc2c1c(-c1ccccc1)cn2[C@@H]1O[C@H](CO)C[C@H]1O` [FH8480], the “in vitro anti-T. vaginalis activity” value in data set [2] is listed as “low micromolar”.

For the molecule `Nc1nc(F)nc2nc[nH]c12` [Compound 2-F-adenine, 2-F-adenine], in the data set on T. vaginalis [7], the antitrichomonal activity is about 100 nM.

Turning to 2’-F,2’-deoxyadenosine, the antitrichomonal efficacy entry in the data set with T. vaginalis [7] is given as “substantial antitrichomonal efficacy”.

With `Nc1ncnc2c1c(-c1ccc(F)cc1)cn2[C@@H]1O[C@H](CO)C[C@H]1O` [FH10680], in data set [2], the “in vitro anti-T. vaginalis activity” value is given as “low micromolar”. Also, the EC50 in data set [1] (setting [9]) is over 200 µM.

`Cc1ccc(-c2cn([C@@H]3O[C@H](CO)[C@@H](O)[C@H]3O)c3ncnc(N)c23)cc1` [TH1011]: the “in vitro anti-T. vaginalis activity” value in data set [2] was “double-digit nanomolar”. For the same molecule, in data set [1] (setting [9]), the EC50 was over 200 µM.

`Cc1ncc([N+](=O)[O-])n1CCO` [metronidazole, reference compound]: in data set [8], the “effect on T. vaginalis growth” value is “managed a modest amount of growth before arrest and population decline”. The EC50 in data set [2] (BD pouch bags incubation, n=16) was 0.26 ± 0.02 µM; in data set [2] (confirmation experiments, n=9, unit inferred), 0.53 ± 0.1 µM; in [2] (in-pod incubation, n=16), 0.28 ± 0.02 µM; in data set [2] (introduction, hit criterion), about 0.3 µM.

In the case of `Nc1ncnc2c1ncn2[C@@H]1O[C@H](CO)[C@@H](O)[C@@H]1F` [2’-deoxy-2’-fluoroarabinoadenosine], the antitrichomonal efficacy entry in the data set with T. vaginalis [7] was “substantial antitrichomonal efficacy”.

For the molecule `Cc1ccc(-c2cn([C@@H]3O[C@H](CO)C[C@H]3O)c3ncnc(N)c23)cc1` [FH8481], in data set [2], the “in vitro anti-T. vaginalis activity” value is “low micromolar”. In data set [1] (setting [9]), the EC50 is over 200 µM.

As for `Nc1ncnc2c1c(-c1ccc(Cl)cc1Cl)cn2[C@@H]1O[C@H](CO)C[C@H]1O` [FH9581], in [1] (setting [9]), the EC50 was over 200 µM.

With `CC(C)c1ccc(-c2cn([C@@H]3O[C@H](CO)C[C@H]3O)c3ncnc(N)c23)cc1` [FH9574], in [1] (setting [9]), the EC50 turned out to be 94 ± 9 µM.

Take `Nc1ncnc2c1c(C1CCCCC1)cn2C1OC(CO)CC1O` (stereo not drawn) [FH10669]: the “in vitro anti-T. vaginalis activity” value in data set [2] is given as “very weak activity”.

For `Nc1ncnc2c1c(-c1ccc(F)c(Cl)c1)cn2[C@@H]1O[C@H](CO)C[C@H]1O` [FH10681], the EC50 in [1] (setting [9]) was over 200 µM.

As for `Nc1ncnc2c1c(-c1cccc(Cl)c1)cn2[C@@H]1O[C@H](CO)C[C@H]1O` [FH10641], in data set [1] (setting [9]), the EC50 is over 200 µM.

Consider `Cc1ccc(-c2cn([C@@H]3O[C@H](CO)C[C@H]3O)c3ncnc(N)c23)cc1C` [FH10653], for which the EC50 in data set [1] (setting [9]) is 168 ± 19 µM.

Consider `Nc1ncnc2c1c(-c1cccc(Cl)c1)cn2[C@@H]1O[C@H](CO)[C@@H](O)[C@H]1O` [FH8459], for which the EC50 in [1] (setting [9]) is over 200 µM.

For `Nc1ncnc2c1c(-c1cc(Cl)cc(Cl)c1)cn2[C@@H]1O[C@H](CO)[C@@H](O)[C@H]1O` [FH8460], the EC50 in data set [1] (setting [9]) was over 200 µM.

`Nc1ncnc2c1c(-c1ccc(Cl)cc1)cn2[C@@H]1O[C@H](CO)C[C@H]1O` [FH8512]: the EC50 in data set [1] (setting [9]) is over 200 µM. Further, the “ill effects on the animals” value in data set [6] was “without any apparent ill effects”.
